# Screening data deposited in PubChem by several laboratories.
# The list is not random: actives were taken first. Their share in the collection is about 4%.
# GPR7 antag = blocks human GPR7 receptor signaling; P48145; GPR7-expressing cells, fluorescence antagonist assay; inhibition, % at 4.4 µM; 290,000 tested, 1.1% active; in the data active means inhibition above about 16%, passing the limit was not always enough;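 further: cells stimulated with the agonist NPW; 0% = agonist with vehicle and 100% = vehicle without agonist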
# Target sequence (P48145 whole entry, looked up): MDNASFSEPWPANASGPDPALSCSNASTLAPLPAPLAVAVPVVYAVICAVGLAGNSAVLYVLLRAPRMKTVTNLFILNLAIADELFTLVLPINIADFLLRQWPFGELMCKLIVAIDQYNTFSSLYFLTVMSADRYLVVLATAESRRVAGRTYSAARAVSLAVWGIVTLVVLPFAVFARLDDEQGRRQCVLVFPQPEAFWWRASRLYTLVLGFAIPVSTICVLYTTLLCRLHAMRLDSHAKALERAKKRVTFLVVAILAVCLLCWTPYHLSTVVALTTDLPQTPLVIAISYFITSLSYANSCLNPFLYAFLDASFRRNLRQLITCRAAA
# TAAR1 antagonist = antagonists of human TAAR1; inhibition, % at 3 µM; 360,000 tested, 1.5% active; Q96RJ0; CHO RD-HGA16 TAAR1, Fluo-8 calcium fluorescence, antagonist;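 active means inhibition above a per-plate cutoff, the mean inhibition of test compounds on that plate plus 3 SD, cut at about 49% in these data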;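 further: 0% = DMSO plus EC80 beta-PEA response and 100% = DMSO alone without agonist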
# Target sequence (Q96RJ0 whole entry, looked up): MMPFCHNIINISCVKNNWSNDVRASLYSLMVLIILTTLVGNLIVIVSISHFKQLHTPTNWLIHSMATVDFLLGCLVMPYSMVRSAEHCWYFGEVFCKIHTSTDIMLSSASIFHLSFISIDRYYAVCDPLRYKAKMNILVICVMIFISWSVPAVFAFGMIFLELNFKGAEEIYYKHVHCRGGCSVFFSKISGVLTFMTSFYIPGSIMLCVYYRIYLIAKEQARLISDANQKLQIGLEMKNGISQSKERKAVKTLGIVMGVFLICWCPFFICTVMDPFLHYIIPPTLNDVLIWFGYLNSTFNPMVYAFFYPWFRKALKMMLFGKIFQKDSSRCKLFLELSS
#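 Test system: CHO RD-HGA16 cells bearing hTAAR1 | Reagent: β-PEA, EC80 | Compound dosing: 3 µM, single point | Schedule: Dye loading 75 min at 37 °C, then 30 min room temperature | Signal: Calcium fluorescence with Fluo-8 | Evaluation: Percent inhibition of PEA-evoked calcium signal, max/basal emission ratio | Control set: DMSO-only wells and EC80 β-PEA-stimulated wells | Repeats: Singlicate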
# TAAR1 ag = human TAAR1 agonism; Q96RJ0; CHO RD-HGA16 TAAR1, Fluo-8 calcium fluorescence; vehicle wells 0%, saturating PEA agonist 100%; activation, % at 3 µM; 360,000 tested, 0.99% active;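 active means activation above the mean activation of all test compounds in the run plus 3 SD, cut at about 38% in these data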
#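 Test system: RD-HGA16 (CHO) cells co-expressing Gα16 and hTAAR1; dosing: one-point dosing at 3 µM (nominal); timing: 17-24 h seeding, 75 min 37 °C dye, 30 min RT; signal: kinetic Fluo-8 calcium fluorescence; read-out basis: % activation relative to PEA EC100 response; controls: DMSO and PEA EC100; replicates: n 1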
# MPTP block = blocks calcium-induced mitochondrial swelling | isolated mouse mitochondria, Ca2+ swelling absorbance, 30 min | inhibition, % at 10 µM | 360,000 tested, 1.4% active;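 active means inhibition of 50% or more, scaled per plate between neutral and stimulator controls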;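 further: 0% = DMSO wells given calcium and 100% = 1 mM EGTA wells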
# DAGLB inhibitor = blocks human DAGLB lipase activity. HEK293T DAGLB membrane lysate, EnzChek fluorogenic substrate. inhibition, % at 5.17 µM. 340,000 tested, 0.059% active. Q8NCG7; in the data active means inhibition above about 34%;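 further: 0% = enzyme with vehicle and 100% = wells lacking enzyme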
# nonsel antag count = nonselective antagonist in TAAR1 antagonist counter-screen | shares compounds with TAAR1 antagonist | counterscreen cell line, calcium fluorescence, antagonist mode | inhibition, % at 3 µM | 2,400 tested, 77% active | AID 651780; in the data active means inhibition above about 22%;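 further: CHO-Ga16 host cells stimulated with ATP at an EC80 level; 0% = agonist EC80 plus vehicle and 100% = vehicle without agonist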
# TAAR1 ant conf = human TAAR1 antagonism, confirmed; 2,400 tested, 40% active; shares compounds with TAAR1 antagonist; inhibition, % at 3 µM; TAAR1-expressing cells, fluorescence antagonist read-out; in the data active means inhibition above about 49%;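 further: CHO-Ga16 host cells challenged with agonist PEA near its EC80; 0% = agonist at EC80 plus vehicle and 100% = vehicle with no agonist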
# Ga16 ag counter = counter-screen for TAAR1 antagonists: nonselective Ga16 agonists | activation, % at 3 µM | 2,400 tested, 18% active | Ga16-expressing cells, calcium fluorescence, agonist counterscreen | shares compounds with TAAR1 antagonist; in the data active means activation above about 12%;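 further: 0% = vehicle wells and 100% = saturating stimulus response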
# TAAR1 ag counter = counter-screen for human TAAR1 antagonists: TAAR1 agonists. activation, % at 3 µM. hTAAR1 cell line, fluorescence activation, agonist mode. 2,400 tested, 2% active. AID 651955. shares compounds with TAAR1 antagonist; in the data active means activation above about 37%;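 further: CHO cells stably expressing TAAR1 with calcium dye readout; 0% = DMSO vehicle and 100% = full agonist response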
# The depositor's hits bear a star; . = not tested or not shown.
SMILES,GPR7 antag,TAAR1 antagonist,TAAR1 ag,MPTP block,DAGLB inhibitor,nonsel antag count,TAAR1 ant conf,Ga16 ag counter,TAAR1 ag counter
O=S(=O)(CS(=O)(=O)c1ccc(Br)cc1)c1ccc(Br)cc1,.,-8,-1,.,.,.,.,.,.
COc1ccc(Sc2cccc3c2S(=O)(=O)N([C@H](C)c2ccccc2)C[C@@H](COCc2ccccc2)O3)cc1OC,.,-20,2,.,.,.,.,.,.
O=C1COc2ccc(C(=O)COC(=O)CCSc3ccc(Cl)cc3)cc2N1,4,56*,14,0,4,37*,33,10,4
COc1ccc(C(=O)Nc2ccc(OCC(F)(F)C(F)F)c(C(F)(F)F)c2)cc1OC,7,30,6,1,-1,.,.,.,.
COCCOC(=O)c1c(C)oc2ccc(NS(=O)(=O)c3ccccc3)cc12,-19,3,-1,3,-2,.,.,.,.
Cc1ccc(C)c(N2CCN(C(=O)C34CC5CC(C3)CC(n3nnc(C)n3)(C5)C4)CC2)c1,-9,59*,7,13,-8,35*,43,7,5
COc1cc(/C=C/C(=O)CC(=O)/C=C/c2ccc(O)c(OC)c2)ccc1O,-16,69*,36,7,-18,48*,50*,28*,18
CCOC(=O)C1=C(COC(=O)/C=C/c2ccc(Cl)cc2)NC(=O)NC1C (centres undefined),-19,39,6,-1,0,.,.,.,.
COc1ccc(S(=O)(=O)N2CCN(C(=O)c3cc(-c4ccccc4OC)n[nH]3)CC2)cc1,-5,76*,10,-2,5,25*,39,8,6
COC(=O)N[C@@H]1C[C@H]2[C@@H]3CC[C@H]4C[C@@H](OC)CC[C@]4(C)[C@H]3CC[C@]12C,.,55*,10,48,-8,20,40,7,6
CC1C(=O)N(Cc2cn(CCC3OCCCO3)nn2)CCS(=O)(=O)N1Cc1ccc(-c2ccc(Cl)cc2)cc1 (centres undefined),.,87*,19,-2,-2,45*,59*,16*,10
CC(=O)N1CCN(c2ccc(NC(=O)c3ccc(C(C)(C)C)cc3)cc2)CC1,-13,62*,27,2,5,29*,46,9,10
Cc1nnc2sc(SCC(=O)N3CCc4ccccc43)nn2c1=O,.,-23,1,0,2,.,.,.,.
C[C@@H]1ON(C)[C@H]2C[C@H]3c4[nH]c5c(-c6ccc(Cl)cc6)cccc5c4CCN3C(=O)[C@@H]12,.,-11,-1,.,.,.,.,.,.
O=C(NCc1ccco1)C1C(=O)Nc2ccccc2C(=O)N1C1CCCCC1 (centres undefined),.,1,1,-1,.,.,.,.,.
COC(=O)CNC(c1ccccc1)c1cc(Cl)ccc1NC(=O)c1cccc(Cl)c1 (centres undefined),19,87*,-1,2,-18,11,34,2,6
O=C(Nc1ccc(Cl)cc1)N(Cc1cccs1)Cc1cccs1,-12,71*,14,1,-13,29*,45,5,1
O=C(Nc1ccccc1)N1c2ccccc2SC1c1ccco1 (centres undefined),.,-24,2,.,.,.,.,.,.
COc1cc(NC(=O)c2ccc(-c3cccc([N+](=O)[O-])c3)o2)ccc1NC(=O)C(C)C,-31,63*,8,1,4,31*,45,6,4
C[C@H](CO)N1C[C@H](C)[C@@H](CN(C)C(=O)Nc2ccc(-c3cccs3)cc2)OCc2cn(nn2)CCCC1=O,.,8,0,.,.,.,.,.,.
COC(=O)[C@@]1(Sc2ccc(C)cc2)CC(=O)N(c2ccc(Cl)cc2)[C@@H]1c1ccccc1,.,48,1,1,.,.,.,.,.
COc1ccc(C(C#N)=C2C=CC(=NO)C(C)=C2Cl)cc1,.,39,14,3,-1,.,.,.,.
CN(C)CCCNC(=O)c1ccccn1,-3,-8,12,-1,-3,.,.,.,.
COc1ccc(S(=O)(=O)N2CCOCC2)cc1NC(=O)C1COc2ccccc2O1 (centres undefined),.,59*,11,0,-2,26*,38,6,4
COc1cccc(NC(=O)c2ccnc(N3CCC(C(=O)NCc4cc(OC)ccc4OC)CC3)c2)c1,-3,.,.,0,1,.,.,.,.
SMILES,GPR7 antag,TAAR1 antagonist,TAAR1 ag,MPTP block,DAGLB inhibitor,nonsel antag count,TAAR1 ant conf,Ga16 ag counter,TAAR1 ag counter
Cn1cc(C(=O)NCCN2CCN(c3cccc(Cl)c3)CC2)c2c3ccccc3n(C)c2c1=O,-22,56*,25,1,3,29*,43,6,6
Clc1cccc(CNc2ccn3nc(-c4ccc(OCCN5CCOCC5)cc4)cc3n2)c1,.,69*,33,-1,.,44*,71*,23*,23
COc1ccc(CCNC(=O)CNC(=O)c2nn(-c3ccc(OC)c(OC)c3)c(=O)c3ccccc23)cc1OC,-7,53*,17,-1,-2,33*,51*,12*,9
Cc1ccc(-n2nnnc2SCC(=O)N2CCCCC2)cc1,8,6,11,0,0,.,.,.,.
CN(Cc1ccccc1)S(=O)(=O)c1ccc(NS(=O)(=O)Cc2ccccc2)cc1,11,55*,11,8,-2,35*,52*,9,6
C=CCNc1ccccc1S(=O)(=O)NCc1ccccc1,.,-13,4,0,-2,.,.,.,.
C=CC[C@@H](CC(=O)N(CCO)Cc1ccccc1)C(=O)N[C@H](COC(=O)[C@@H](CC=C)Cc1ccc(F)cc1)c1ccccc1,.,61*,14,1,-1,17,25,14*,12
CCOC(=O)C1CCCN(c2c(C(=O)c3ccccc3)cnc3ccc(OC)cc23)C1 (centres undefined),-15,86*,11,-2,-6,2,66*,5,34
COc1ccc(CCNCC(O)COc2ccc(Cl)cc2)cc1OC (centres undefined),13,-2,7,1,-1,.,.,.,.
Cc1cc(NCCO)nc(-n2nc(C)cc2C)n1,3,57*,1,4,1,-3,-4,2,2
CC(C)[C@H](NC(=O)OCc1ccccc1)C(=O)OCC(=O)c1ccccc1,.,-3,1,-2,-6,.,.,.,.
C=CC[C@@H](Cc1ccc(F)cc1)C(=O)OC[C@H]1CCCN1C(=O)[C@@H](CC=C)CC(=O)N[C@H](CO)Cc1ccccc1,.,81*,22,2,-5,41*,43,13*,7
CCNC(=O)c1cc2c(c(-c3cccc(-c4cncnc4)c3)n1)[C@@H](CCO)N(C(C)=O)C2,.,-23,2,0,.,.,.,.,.
Cc1nn(-c2ccccc2)c(C)c1C(=O)OCC(=O)N1c2ccccc2NC(=O)C1(C)C,-10,71*,19,-4,0,40*,53*,9,9
